Calls of active or inactive are those of the source.
Experiments:
[1] = tested on: Mus musculus; assay: Anti-obesity activity in C57BL/6J mouse model of diet-induced obesity assessed as effect on RER at 10 mg/kg, ip dosed daily for 8 weeks by indirect calorimetry; format: functional, organism-based
Procedure, shortened: (§1)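 Daily ip dosing of C57BL/6J mice on high-fat diet (60% fat calories), starting at 12 weeks of age, for eight weeks. Mice were housed singly in an eight-chamber open-circuit indirect calorimetry system and monitored for 72 h in the fed state. VO2 and VCO2 were recorded. RER = VCO2/VO2; heat production = (3.185 + 1.232 × RER) × VO2. n = 5/group; means SEM.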

[2] = Stability in human liver microsomes assessed as parent compound remaining level after 30 mins; format: ADME, Microsome; conditions: read-out: Stabilty
[3] = tested on: Mus musculus; assay: Anti-obesity activity in C57BL/6J mouse model of diet-induced obesity assessed as suppression of 5-HT levels in serum at 10 mg/kg, ip dosed daily for 8 weeks by LC-MS/MS analysis; format: functional, organism-based
Procedure, shortened: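 C57BL/6J mice, 12 weeks old, on high-fat diet (60% fat calories) were dosed daily ip with vehicle or 10 mg/kg for eight weeks. Serum was isolated from cardiac-puncture blood and 5-HT was quantified by LC-MS/MS. n = 5/group; means SEM.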

[4] = tested on: Mus musculus; assay: Anti-obesity activity in C57BL/6J mouse model of diet-induced obesity assessed as suppression of fat mass at 10 mg/kg, ip dosed daily for 8 weeks; format: functional, organism-based
Procedure, shortened: (§2)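 High-fat diet (60% fat calories) fed to C57BL/6J mice from 12 weeks old, with daily ip vehicle or drug for 8 weeks. Fat, lean and fluid mass were measured in live mice with a body composition analyzer and expressed as percent. n = 6/group; means SEM.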

[5] = tested on: Mus musculus; assay: Anti-obesity activity in C57BL/6J mouse model of diet-induced obesity assessed as increase in VO2 at 10 mg/kg, ip dosed daily for 8 weeks by indirect calorimetry; format: functional, organism-based; procedure, shortened: as §1
[6] = tested on: Mus musculus; assay: Anti-obesity activity in C57BL/6J mouse model of diet-induced obesity assessed as suppression of 5-HT levels in serum at 10 mg/kg, ip dosed daily for 1 week by LC-MS/MS analysis; format: functional, organism-based; conditions: time 1.0 weeks
[7] = tested on: Mus musculus; assay: Anti-obesity activity in C57BL/6J mouse model of diet-induced obesity assessed as increase in multilocular adipocytes at 10 mg/kg, ip dosed daily for 8 weeks by H and E staining based histological analysis; format: functional, organism-based
Procedure, shortened: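 C57BL/6J mice, 12 weeks old, given daily ip vehicle or drug during 8 weeks of high-fat diet (60% fat calories). Sacrificed after 6 h fasting. Five-micron paraffin sections of eWAT, iWAT and BAT were deparaffinized and stained with H&E. Crown-like structures, adipocyte size, lipid droplets and multilocular cells were assessed. Scale bar 100 μm.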

[8] = tested on: Mus musculus; assay: Anti-obesity activity in C57BL/6J mouse model of diet-induced obesity assessed as induction of thermogenic activity by measuring increase in Ucp1 protein expression in BAT at 10 mg/kg, ip dosed daily for 8 weeks immunohistochemistry; format: functional, organism-based
Procedure, shortened: (§3)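 C57BL/6J mice fed a 60% fat-calorie diet from 12 weeks of age, dosed ip daily for eight weeks. For Ucp1 mRNA, total RNA was extracted from BAT or iWAT with TRIzol and analysed by quantitative RT-PCR as relative expression. UCP1 protein was detected by immunohistochemistry on five-micron paraffin sections. n = 5/group.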

[9] = tested on: Mus musculus; assay: Anti-obesity activity in C57BL/6J mouse model of diet-induced obesity assessed as reduction in adipose tissues by measuring BAT at 10 mg/kg, ip dosed daily for 8 weeks; format: functional, organism-based
Procedure, shortened: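 After eight weeks of daily ip dosing at 10 mg/kg with high-fat diet (60% fat calories) in C57BL/6J mice starting at 12 weeks, gross appearance of dissected eWAT, iWAT and BAT was photographed against a 1 cm × 1 cm grid.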

[10] = tested on: Mus musculus; assay: Anti-hepatic steatosis activity in C57BL/6J mouse model of diet-induced obesity assessed as reduction in plasma cholesterol level at 10 mg/kg, ip dosed daily for 8 weeks colorimetry; format: functional, organism-based
[11] = target: CYP2D6 (Homo sapiens, UniProt P10635); assay: Inhibition of CYP2D6 (unknown origin) at 10 uM relative to control; format: ADME
CYP2D6, sequence (P10635 whole entry): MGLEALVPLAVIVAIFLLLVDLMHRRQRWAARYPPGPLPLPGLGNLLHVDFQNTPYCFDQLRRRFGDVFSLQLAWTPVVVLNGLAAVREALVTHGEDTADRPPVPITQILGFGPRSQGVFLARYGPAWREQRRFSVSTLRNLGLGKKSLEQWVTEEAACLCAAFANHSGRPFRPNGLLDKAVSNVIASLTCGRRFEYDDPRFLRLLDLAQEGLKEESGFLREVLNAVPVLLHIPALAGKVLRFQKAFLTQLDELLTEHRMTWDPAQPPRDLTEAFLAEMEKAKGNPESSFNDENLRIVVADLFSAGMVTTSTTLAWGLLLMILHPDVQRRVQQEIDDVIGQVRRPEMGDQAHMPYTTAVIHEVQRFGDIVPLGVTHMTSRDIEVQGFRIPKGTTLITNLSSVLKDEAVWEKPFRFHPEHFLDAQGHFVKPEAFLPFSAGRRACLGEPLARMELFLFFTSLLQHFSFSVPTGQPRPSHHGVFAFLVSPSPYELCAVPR

[12] = tested on: Mus musculus; assay: Anti-obesity activity in C57BL/6J mouse model of diet-induced obesity assessed as increase in VCO2 at 10 mg/kg, ip dosed daily for 8 weeks by indirect calorimetry; format: functional, organism-based; procedure, shortened: as §1
[13] = target: T1, CYP1A2 (Homo sapiens, UniProt P05177); assay: Inhibition of CYP1A2 (unknown origin) at 10 uM relative to control; format: ADME
T1 sequence (P05177 whole entry): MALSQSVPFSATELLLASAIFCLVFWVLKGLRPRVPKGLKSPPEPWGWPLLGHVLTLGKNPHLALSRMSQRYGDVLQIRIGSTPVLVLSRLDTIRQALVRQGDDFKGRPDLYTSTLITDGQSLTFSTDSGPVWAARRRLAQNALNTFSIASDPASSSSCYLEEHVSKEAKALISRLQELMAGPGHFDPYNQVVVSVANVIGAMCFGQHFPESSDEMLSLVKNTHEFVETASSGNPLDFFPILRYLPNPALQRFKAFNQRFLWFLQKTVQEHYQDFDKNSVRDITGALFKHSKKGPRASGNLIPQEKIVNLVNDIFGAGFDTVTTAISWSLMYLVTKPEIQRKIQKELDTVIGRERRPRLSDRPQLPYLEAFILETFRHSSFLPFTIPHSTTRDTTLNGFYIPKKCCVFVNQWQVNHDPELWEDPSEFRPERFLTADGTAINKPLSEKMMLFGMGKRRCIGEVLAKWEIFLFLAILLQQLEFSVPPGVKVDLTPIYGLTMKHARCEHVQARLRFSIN

[14] = tested on: Mus musculus; assay: Anti-obesity activity in C57BL/6J mouse model of diet-induced obesity assessed as induction of thermogenic activity by measuring increase in Ucp1 mRNA expression in BAT at 10 mg/kg, ip dosed daily for 8 weeks by RT-PCR analysis; format: functional, organism-based; procedure, shortened: as §3
[15] = tested on: Mus musculus; assay: Anti-obesity activity in C57BL/6J mouse model of diet-induced obesity assessed as increase in lean body mass at 10 mg/kg, ip dosed daily for 8 weeks; format: functional, organism-based; procedure, shortened: as §2
[16] = tested on: Mus musculus; assay: Anti-obesity activity in C57BL/6J mouse model of diet-induced obesity assessed as suppression of 5-HT levels in brain at 10 mg/kg, ip dosed daily for 1 week by LC-MS/MS analysis; format: functional, organism-based; conditions: time 1.0 weeks
[17] = tested on: Mus musculus; assay: Anti-obesity activity in C57BL/6J mouse model of diet-induced obesity assessed as induction of thermogenic activity by measuring increase in Ucp1 protein expression in iWAT at 10 mg/kg, ip dosed daily for 8 weeks immunohistochemistry; format: functional, organism-based; procedure, shortened: as §3

COc1ccc(-c2nc(-c3ccc(C[C@H](N)C(=O)O)cc3)no2)cc1-c1ccc(O)cc1.Cl
92%: remaining at 0.5 h [2]
3.2%: inhibition at 10 µM [13]
inactive: Activity [1] | Activity [16] | Activity [17]
active: Activity [3] | Activity [4] | Activity [5] | Activity [6] | Activity [7] | Activity [8] | Activity [9] | Activity [10] | Activity [12] | Activity [14] | Activity [15]
< 1%: inhibition at 10 µM [11]
